Test results from paper PMC4312721 (Biochimica et biophysica acta, 2014).
Like-named read-outs stand apart in the source and are kept apart here.

Columns and labels:
PLD2 = conditions: xenograft mice models ref Henkels, Boivin et al. 2013; cited from earlier work
PLD = conditions: cited from earlier work
PLD1 [1] = target: T1, PLD1 (Homo sapiens, UniProt Q13393); assay: Phospholipase; type: biochemical
T1 sequence (Q13393 1-1074): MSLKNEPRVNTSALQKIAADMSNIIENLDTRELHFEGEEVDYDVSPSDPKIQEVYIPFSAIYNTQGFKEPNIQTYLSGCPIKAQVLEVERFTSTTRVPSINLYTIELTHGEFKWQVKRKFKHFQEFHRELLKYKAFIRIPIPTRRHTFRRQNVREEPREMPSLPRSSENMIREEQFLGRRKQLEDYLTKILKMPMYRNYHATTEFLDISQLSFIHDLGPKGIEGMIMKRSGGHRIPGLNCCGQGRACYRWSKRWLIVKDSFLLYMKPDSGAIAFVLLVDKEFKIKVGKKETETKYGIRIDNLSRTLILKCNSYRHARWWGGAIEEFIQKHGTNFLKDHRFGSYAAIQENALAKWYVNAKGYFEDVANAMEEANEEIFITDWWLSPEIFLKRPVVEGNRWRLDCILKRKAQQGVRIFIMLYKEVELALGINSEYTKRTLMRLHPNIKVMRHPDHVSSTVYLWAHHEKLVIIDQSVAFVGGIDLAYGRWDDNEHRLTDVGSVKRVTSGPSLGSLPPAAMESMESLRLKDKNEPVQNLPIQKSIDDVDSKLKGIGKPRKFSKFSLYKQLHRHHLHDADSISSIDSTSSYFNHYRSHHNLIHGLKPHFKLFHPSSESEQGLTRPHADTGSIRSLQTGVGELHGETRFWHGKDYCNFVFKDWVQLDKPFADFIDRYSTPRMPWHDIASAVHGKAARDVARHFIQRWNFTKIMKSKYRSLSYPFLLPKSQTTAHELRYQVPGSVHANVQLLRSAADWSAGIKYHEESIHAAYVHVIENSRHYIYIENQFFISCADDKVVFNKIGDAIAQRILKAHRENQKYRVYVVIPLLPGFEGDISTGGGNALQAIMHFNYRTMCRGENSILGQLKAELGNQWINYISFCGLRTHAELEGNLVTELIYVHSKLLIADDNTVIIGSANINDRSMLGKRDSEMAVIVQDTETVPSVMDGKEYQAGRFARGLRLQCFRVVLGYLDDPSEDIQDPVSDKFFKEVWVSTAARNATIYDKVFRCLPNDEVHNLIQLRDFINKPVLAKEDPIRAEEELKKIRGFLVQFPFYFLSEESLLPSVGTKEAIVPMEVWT

[2] = in vivo ref Monovich, Mugrage et al. 2007; cited from earlier work
PLD1 [3] = target: T1, PLD1; conditions: inhibiting PLD1 in the tumor microenvironment ref Chen, Hongu et al. 2012; cited from earlier work
recombinant PLD2 [4] = target: T2, recombinant PLD2 (Homo sapiens, UniProt O14939); assay: Lipase assay of recombinant PLD2 with increasing concentrations of PIP2; type: biochemical; conditions: 300 nM inhibitor, fixed PC8
T2 sequence (O14939 whole entry, species assumed): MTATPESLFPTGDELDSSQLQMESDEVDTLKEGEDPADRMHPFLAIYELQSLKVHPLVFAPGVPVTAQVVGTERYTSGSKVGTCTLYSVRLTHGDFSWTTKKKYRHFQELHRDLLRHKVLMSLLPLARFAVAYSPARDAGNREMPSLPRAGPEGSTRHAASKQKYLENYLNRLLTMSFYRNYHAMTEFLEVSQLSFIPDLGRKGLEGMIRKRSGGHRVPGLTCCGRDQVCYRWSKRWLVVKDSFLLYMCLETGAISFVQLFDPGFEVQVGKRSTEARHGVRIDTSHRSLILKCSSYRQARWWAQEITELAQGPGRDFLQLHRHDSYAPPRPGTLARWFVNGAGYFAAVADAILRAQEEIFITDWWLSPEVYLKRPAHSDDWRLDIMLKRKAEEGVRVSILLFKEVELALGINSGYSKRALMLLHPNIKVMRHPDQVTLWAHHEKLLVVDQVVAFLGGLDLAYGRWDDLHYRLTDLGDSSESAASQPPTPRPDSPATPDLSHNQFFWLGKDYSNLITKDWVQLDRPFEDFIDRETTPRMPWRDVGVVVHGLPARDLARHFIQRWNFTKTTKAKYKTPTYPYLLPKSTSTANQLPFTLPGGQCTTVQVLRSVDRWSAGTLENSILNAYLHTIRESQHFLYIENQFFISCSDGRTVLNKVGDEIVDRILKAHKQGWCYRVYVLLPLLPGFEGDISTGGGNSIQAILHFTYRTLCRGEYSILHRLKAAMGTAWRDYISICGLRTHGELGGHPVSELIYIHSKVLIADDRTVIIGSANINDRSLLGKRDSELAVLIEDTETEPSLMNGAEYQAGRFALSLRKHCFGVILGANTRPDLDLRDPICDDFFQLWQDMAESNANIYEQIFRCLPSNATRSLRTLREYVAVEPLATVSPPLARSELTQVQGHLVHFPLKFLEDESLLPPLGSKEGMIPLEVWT
Summary of the method: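 Baculovirus-expressed, TALON-enriched full-length PLD2 was left untreated or treated with 300 nM inhibitor. It was then run in the lipase assay with increasing PIP2 concentrations and a fixed concentration of PC8 substrate. Activity was read as radiolabelled phosphatidylbutanol, co-migrating with PBut standards, by scintillation counting.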

recombinant PLD2 [5] = target: T2, recombinant PLD2; assay: Enzyme inhibition kinetics with purified recombinant PLD2; type: biochemical; conditions: 300 nM inhibitor; for Effect on Km / Effect on Vmax / Type of inhibition (Lineweaver Burk plot): increasing PC
Summary of the method: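 Purified full-length PLD2 was expressed in Sf21 insect cells with a baculovirus system and enriched on TALON matrix. Two assay formats were used. In one, increasing enzyme amounts, untreated or with 300 nM inhibitor, were run with fixed PC at 3.5 mM. In the other, fixed enzyme, ± 300 nM inhibitor, was run with increasing PC. [3H]-phosphatidylbutanol co-migrating with PBut standards was measured by scintillation counting. Data were plotted as Michaelis-Menten and Lineweaver-Burk plots.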

PLD2 mutants [6] = target: PLD2 mutants (Homo sapiens, UniProt O14939, S757A); assay: Lipase activity of PLD2 mutants overexpressed in COS7 cells; type: biochemical; conditions: 300 nM
Sequence of PLD2 mutants (Homo sapiens, UniProt O14939, S757A) (O14939 whole entry S757A): as the sequence (O14939 whole entry, species assumed) above, with S757A counted along it
Summary of the method: (§1)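 COS-7 cells in DMEM/10% FBS were transfected at 60% confluence with 1–6 μg plasmid (PLD2 mutants) using Lipofectamine/Plus, with 3 h exposure and 48 h expression. Lysates were treated with 300 nM test compound for 25 min. The lipase assay ran 20 min at 30 °C with shaking and was stopped with ice-cold chloroform/methanol (1:2). Lipids were separated by TLC, and [3H]-phosphatidylbutanol was quantified by scintillation counting.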

PLD2 mutants [7] = assay: as above; type: biochemical
Summary of the method: as §1

[8] = tested on: breast cancer cells (MDA-MB-231); assay: Cell invasion assay; type: cell-based; conditions: 300 nM, 700 nM; not in cells overexpressing resistant PLD2 mutants
Summary of the method: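 PLD2 mutant constructs were overexpressed by transfection. After transfection, cells were harvested and treated with the test compound at 300 or 700 nM for 20 min. Invasion was then run in Matrigel inserts.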

[9] = ref Lewis JA et al, Bioorg Med Chem Lett, 2009

In the case of `O=C(NCCN1CCC2(CC1)C(=O)NCN2c1ccccc1)c1ccc2ccccc2c1` [NOPT, N-[2-(4-oxo-1-phenyl-1,3,8-triazaspiro[4,5]dec-8-yl)ethyl]-2-naphthalenecarboxamide], the “Tumor metastasis and cell invasion” value (PLD2) is given as “inhibited tumor metastasis and cell invasion” and the Isoform specificity (PLD; [9]) is given as “PLD2 inhibitor”.
In the case of `O=C(NCCN1CCC(n2c(=O)[nH]c3ccccc32)CC1)c1cc2cc(F)ccc2[nH]1` [FIPI, N-[2-[4-(2,3-dihydro-2-oxo-1H-benzimidazol-1-yl)-1-piperidinyl]ethyl]-5-fluoro-1H-indole-2-carboxamide], the IC50 (PLD1 [1]) is given as 30 nM, the bioavailability [2] is given as 18% and the half-life in vivo [2] is given as 5.5 h. For the same molecule, the Metastasis and angiogenesis (PLD1 [3]) was “dampens metastasis and angiogenesis”, the Isoform specificity (PLD; ref Su W et al, Mol Pharmacol, 2009) was “Dual (PLD1 and PLD2) inhibitor” and the “PLD2 inhibition with increasing concentrations of PIP2” value (recombinant PLD2 [4]) was “FIPI inhibited the enzyme”. For the same molecule, the “Competition by increasing enzyme or substrate” value (recombinant PLD2 [5]) was “not totally competed off”, the “Effect on Km” value (recombinant PLD2 [5]) was “increase the Km” and the “Effect on Vmax” value (recombinant PLD2 [5]) was “decreasing the Vmax”. The “Type of inhibition (Lineweaver Burk plot)” value (recombinant PLD2 [5]) was “mixed-type inhibition”, the “Inhibition of PLD2-S757A lipase activity” value (PLD2 mutants [6]) was “resistant” and the “Inhibition of lipase activity of the battery of PLD2 mutants” value (PLD2 mutants [7]; 300 nM) was “inhibited most of the mutants”.
For `CC(CN1CCC(n2c(=O)[nH]c3cc(Cl)ccc32)CC1)NC(=O)c1ccc2ccccc2c1` (stereo not shown) [NBOD, N-[2-[4-(5-chloro-2,3-dihydro-2-oxo-1H-benzimidazol-1-yl)-1-piperidinyl]-1-methylethyl]-2-naphthalenecarboxamide], the Isoform specificity (PLD; [9]) is given as “PLD1 inhibitor”.
For `C[C@@H](CN1CCC(n2c(=O)[nH]c3cc(Br)ccc32)CC1)NC(=O)[C@@H]1C[C@H]1c1ccccc1` [RBPC, (1R,2R)-N-([S]-1-{4-[5-bromo-2-oxo-2,3-dihydro-1H-benzo(d)imidazol-1-yl]piperidin-1-yl}propan-2-yl)-2-phenylcyclopropanecarboxamide], the “Inhibition of PLD activity in PLD1 overexpressed samples” value (PLD1 [1]; Figure 1) is given as “did not efficiently inhibit PLD activity” and the Isoform specificity (PLD; [9]) is given as “PLD1 inhibitor”.
In the case of `O=C(NCCN1CCC2(CC1)C(=O)NCN2c1cccc(F)c1)c1ccc2ccccc2c1` [NFOT, N-[2-[1-(3-Fluorophenyl)-4-oxo-1,3,-8-triazaspiro[4,5]dec-8-yl]ethyl]-2-naphthalenecarboxamide], the “Cell invasion of cancer cells” value [8] is listed as “prevents cell invasion”, the Isoform specificity (PLD; ref Lavieri RR et al, J Med Chem, 2010) is listed as “PLD2 inhibitor” and the “PLD2 inhibition with increasing concentrations of PIP2” value (recombinant PLD2 [4]) is listed as “enzyme activity was regained back”. For the same molecule, the “Effect on Km” value (recombinant PLD2 [5]) was “increase the Km”, the “Effect on Vmax” value (recombinant PLD2 [5]) was “decreasing the Vmax” and the “Type of inhibition (Lineweaver Burk plot)” value (recombinant PLD2 [5]) was “mixed-type inhibition”. For the same molecule, the “Inhibition of PLD2-H158Q, Y165F, L173A, R210/212A, F244N/L245/L246A, S648A and S757A lipase activity” value (PLD2 mutants [7]; 300 nM) was “demonstrated resistance” and the “Inhibition of PLD2-R210A/R212A, F244N/L245/L246A, S648A and S757A lipase activity” value (PLD2 mutants [7]; range of inhibitor concentrations, Figure 5) was “partially resistant to inhibition”.
